In article PMC9391279 (Cell chemical biology, 2022):

Assays:
[1] = target: T1, BRD4 in MDA-MB-231 cells (Homo sapiens, UniProt O60885); assay: BRD4 degradation rescue experiments, MDA-MB-231; assay type: cell-based, H. sapiens; conditions: for Rescue of CS-JQ1-induced BRD4 degradation by co-treatment: MDA-MB-231, co-treatment with CS-JQ1, 5 h; for Rescue of dBET6-induced BRD4 degradation by co-treatment: MDA-MB-231, co-treatment with dBET6, 5 h
[2] = target: T2, BRD4 in MCF7 cells (Homo sapiens, UniProt O60885); assay: BRD4 degradation rescue experiments, MCF7; assay type: cell-based, H. sapiens; conditions: for Rescue of CS-JQ1-induced BRD4 degradation by co-treatment: MCF7, co-treatment with CS-JQ1, 5 h; for Rescue of dBET6-induced BRD4 degradation by co-treatment: MCF7, co-treatment with dBET6, 5 h
[3] = target: Keap1-BTB domain (Homo sapiens, UniProt Q14145); assay: TR-FRET ligand displacement assay, Keap1-BTB domain; assay type: binding
Chain of Keap1-BTB domain (Q14145 whole entry, the tested form may be a part): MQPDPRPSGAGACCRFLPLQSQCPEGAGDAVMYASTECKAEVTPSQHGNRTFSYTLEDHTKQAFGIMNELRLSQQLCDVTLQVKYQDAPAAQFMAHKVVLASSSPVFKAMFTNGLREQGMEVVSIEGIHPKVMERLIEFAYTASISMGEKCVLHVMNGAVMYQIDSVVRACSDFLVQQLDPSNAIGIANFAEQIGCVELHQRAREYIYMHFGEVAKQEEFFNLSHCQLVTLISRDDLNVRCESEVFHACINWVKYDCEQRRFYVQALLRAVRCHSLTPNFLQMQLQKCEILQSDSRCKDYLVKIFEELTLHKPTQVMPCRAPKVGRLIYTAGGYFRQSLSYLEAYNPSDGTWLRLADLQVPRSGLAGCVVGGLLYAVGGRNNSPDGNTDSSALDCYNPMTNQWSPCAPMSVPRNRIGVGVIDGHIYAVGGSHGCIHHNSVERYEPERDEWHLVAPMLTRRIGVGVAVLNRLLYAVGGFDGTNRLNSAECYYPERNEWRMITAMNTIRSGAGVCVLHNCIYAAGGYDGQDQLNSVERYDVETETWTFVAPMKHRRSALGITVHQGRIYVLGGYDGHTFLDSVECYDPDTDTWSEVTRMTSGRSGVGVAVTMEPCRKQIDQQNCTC

[4] = target: T1, BRD4 in MDA-MB-231 cells; assay: TR-FRET BRD4 quantification, 96-well plate format; assay type: cell-based, H. sapiens; conditions: MDA-MB-231, 30 min to 10 h, 96-well no wash-out
[5] = system: BRD4; assay: TR-FRET ligand displacement assays with recombinant BRD4; assay type: binding, human; conditions: Figure 4B
Summary of the method: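 Tracer displacement of JQ1-FITC (20 nM) from 4 nM GST-BRD4(BD1) or GST-BRD4(BD2) with 4 nM CoraFluor-1 anti-GST VHH, in HEPES/NaCl/BSA/Tween buffer, pH 7.5. Endogenous BRD4 was tested in clarified MCF7 lysate at 0.8 mg/mL total protein. Floor was a 10 μM reference inhibitor; ceiling was no inhibitor. Four-parameter IC50 fits were converted to KD,app by Cheng-Prusoff using tracer KD,app.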

[6] = system: full-length Keap1 and individual BRD4 bromodomains; assay type: biochemical; conditions: BRD4(BD1) or BRD4(BD2)
[7] = target: T2, BRD4 in MCF7 cells; assay: TR-FRET BRD4 quantification, 24-well plate format, MCF7; assay type: cell-based, H. sapiens; conditions: MCF7, 5 h treatment, 1 h washout
[8] = target: Keap1-Kelch domain (Homo sapiens, UniProt Q14145); assay: TR-FRET ligand displacement assay, Keap1-Kelch domain; assay type: binding
Chain of Keap1-Kelch domain (Q14145 whole entry, the tested form may be a part): as above

[9] = target: T1, BRD4 in MDA-MB-231 cells; assay: BRD4 ubiquitination by immunoprecipitation / Western blot; assay type: cell-based, H. sapiens; conditions: MDA-MB-231, 5 h
[10] = target: T1, BRD4 in MDA-MB-231 cells; assay: TR-FRET BRD4 quantification, 24-well plate format, MDA-MB-231; assay type: cell-based, H. sapiens; conditions: MDA-MB-231, 5 h treatment, 1 h washout
[11] = target: BRD4(BD1); conditions: read-out: KD,BD1, ref Faivre et al., 2020; cited from earlier work
[12] = target: BRD4(BD2); conditions: read-out: KD,BD2, ref Faivre et al., 2020; cited from earlier work

SMILES	Rescue of CS-JQ1-induced BRD4 degradation by co-treatment [1]	Rescue of dBET6-induced BRD4 degradation by co-treatment [1]	Rescue of CS-JQ1-induced BRD4 degradation by co-treatment [2]	Rescue of dBET6-induced BRD4 degradation by co-treatment [2]	further results
NS(=O)(=O)OC[C@@H]1C[C@@H](n2ccc3c(N[C@H]4CCc5ccccc54)ncnc32)C[C@@H]1O [MLN4924]	restored BRD4 levels	attenuated	restored BRD4 levels	attenuated	
Nc1cccc2c1C(=O)N(C1CCC(=O)NC1=O)C2=O (stereo not drawn) [pomalidomide]		attenuated		attenuated	
CC(C)C[C@H](NC(=O)[C@H](Cc1ccccc1)NC(=O)c1cnccn1)B(O)O [bortezomib]		attenuated		attenuated	
COC(=O)[C@]12CCC(C)(C)C[C@H]1[C@H]1C(=O)C=C3[C@@]4(C)C=C(C#N)C(=O)C(C)(C)[C@@H]4CC[C@@]3(C)[C@]1(C)CC2 [CDDO-Me, bardoxolone methyl]	not altered				Kd [3]: 24 nM
CC1=C(O)C(=O)C=C2C1=CC=C1[C@@]2(C)CC[C@@]2(C)[C@@H]3C[C@](C)(C(=O)O)CC[C@]3(C)CC[C@]12C [CS, celastrol]	reduced CS-JQ1 degradation efficiency		reduced CS-JQ1 degradation efficiency		
NS(=O)(=O)OC[C@H]1C[C@@H](Nc2ccnc3cc(-c4cccc(SC(F)(F)F)c4)nn23)[C@H](O)[C@@H]1O [MLN7243]	restored BRD4 levels	attenuated	restored BRD4 levels	attenuated	
CC1=C(O)C(=O)C=C2C1=CC=C1[C@@]2(C)CC[C@@]2(C)[C@@H]3C[C@](C)(C(=O)NCCCOCCOCCOCCCNC(=O)CC4N=C(c5ccc(Cl)cc5)c5c(sc(C)c5C)-n5c(C)nnc54)CC[C@]3(C)CC[C@]12C (stereo partly drawn) [CS-JQ1, (2R,4aS,6aS,12bR,14aS,14bR)-N-(1-(4-(4-chlorophenyl)-2,3,9-trimethyl-6H-thieno[3,2-f][1,2,4]triazolo[4,3-a][1,4]diazepin-6-yl)-2-oxo-7,10,13-trioxa-3-azahexadecan-16-yl)-10-hydroxy-2,4a,6a,9,12b,14a-hexamethyl-11-oxo-1,2,3,4,4a,5,6,6a,11,12b,13,14,14a,14b-tetradecahydropicene-2-carboxamide]					BRD4 degradation kinetics (in words) [4]: slightly slower kinetics; Target engagement with BRD4 (in words) [5]: validated target engagement with BRD4; Ternary complex formation between full-length Keap1 and individual BRD4 bromodomains [6]: could induce ternary complex formation; BRD4 level by TR-FRET after treatment (in words) [7]: dose-dependent and efficient degradation of BRD4; Binding to the Keap1 Kelch domain (in words) [8]: lost the ability to bind; Induction of BRD4 ubiquitination [9]: induce BRD4 ubiquitination; BRD4 level by TR-FRET after treatment (in words) [10]: dose-dependent and efficient degradation of BRD4; Affinity for the Keap1 BTB domain (in words) ([3]; compared with celastrol): slightly improved affinity
Cc1ncsc1-c1ccc(CNC(=O)[C@@H]2C[C@@H](O)CN2C(=O)[C@@H](NC(=O)COCCOCCOCCNC(=O)C[C@@H]2N=C(c3ccc(Cl)cc3)c3c(sc(C)c3C)-n3c(C)nnc32)C(C)(C)C)cc1 [MZ1]					BRD4 degradation kinetics (in words) [4]: slightly slower degradation kinetics
CCS(=O)(=O)Nc1ccc(Oc2ccc(F)cc2F)c(-c2cn(C)c(=O)c3[nH]ccc23)c1 [ABBV-075, ABBV-075 (Mivebresib)]					Kd [11]: 13.8 nM; Kd [12]: 2.5 nM
